ChEMBL document CHEMBL1121369, “Antihypertensive (2-aminoethyl)thiourea derivatives. 1” (J Med Chem, 1980)

Columns and labels:
Rattus norvegicus [1] = assay: Compound is measured for oral antihypertensive activity in groups of 6-12 conscious spontaneously hypertensive rats at 100 mg/kg; format: functional
Procedure, shortened: (§1)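 Male spontaneously hypertensive rats of Wistar–Okamoto origin (12–15 weeks old, bred in-house) were dosed orally, in groups of 6–12 and conscious. Each rat was warmed for 5–10 min at 37–38 °C, then restrained. Systolic pressure was read indirectly at the tail with an occluding cuff and a piezoelectric pulse transducer, before dosing and at 1, 3, 6 and 24 h after.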

Rattus norvegicus [2] = assay: Compound is measured for oral antihypertensive activity in groups of 6-12 conscious spontaneously hypertensive rats at 250 mg/kg; format: functional; procedure, shortened: as §1
Rattus norvegicus [3] = assay: Compound is measured for oral antihypertensive activity in groups of 6-12 conscious spontaneously hypertensive rats at 100 mg/kg; Range is 15-20%; format: functional; procedure, shortened: as §1
Rattus norvegicus [4] = assay: Compound is measured for oral antihypertensive activity in groups of 6-12 conscious spontaneously hypertensive rats at 85 mg/kg; format: functional; procedure, shortened: as §1
Rattus norvegicus [5] = assay: Compound is measured for oral antihypertensive activity in groups of 6-12 conscious spontaneously hypertensive rats at 75 mg/kg; format: functional; procedure, shortened: as §1
Rattus norvegicus [6] = assay: Compound is measured for oral antihypertensive activity in groups of 6-12 conscious spontaneously hypertensive rats at 60 mg/kg; format: functional; procedure, shortened: as §1
in vivo = conditions: blood, po
Rattus norvegicus [7] = assay: Compound is measured for oral antihypertensive activity in groups of 6-12 deoxy-corticosterone-sodium hypertensive (DOCA-Na) rats at 0.5 mg/kg; format: functional
Procedure, shortened: (§2)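 DOCA-Na rats were given two weeks to become hypertensive (systolic above 200 mmHg) and were then dosed orally, in groups of 6–12 and unanesthetized. Rats were warmed for 5–10 min at 37–38 °C and restrained. Systolic tail pressure was read with a cuff and pneumatic pulse transducer, before dosing and at 1, 3, 6 and 24 h post-dose.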

Rattus norvegicus [8] = assay: (§3) Oral dose required to cause 20% fall in blood pressure; format: functional
[9] = Therapeutic ratio is oral dose producing sedation/reduction in blood pressure; format: ADME, tissue-based
Monkey = assay: Oral dose required to cause 20% fall in sedation; Increase in foot shock rate; format: functional
Procedure, shortened: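 Male Charles River C-D rats and squirrel monkeys were trained to press a lever at a stable rate to postpone a 5-s foot shock, given every 20 s on failure. Drugs were given orally, with control sessions before, between and after test sessions. Avoidance-rate decrease and the increase in shocks/hour were recorded. Significance threshold: a 12% decrease or 4 extra shocks/hour (p ≤ 0.05).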

Rattus norvegicus [10] = assay: Compound is measured for oral antihypertensive activity in groups of 6-12 conscious spontaneously hypertensive rats at 0.5 mg/kg; format: functional; procedure, shortened: as §1
Canis familiaris = assay: as §3; format: functional, Canis lupus familiaris
Rattus norvegicus [11] = assay: Compound is measured for oral antihypertensive activity in groups of 6-12 deoxy-corticosterone-sodium hypertensive (DOCA-Na) rats at 5 mg/kg; Range is 10-15%; format: functional; procedure, shortened: as §2
Rattus norvegicus [12] = assay: Compound is measured for oral antihypertensive activity in groups of 6-12 conscious spontaneously hypertensive rats at 1 mg/kg (fall in systolic blood pressure 6-24 hr after dosing); format: functional, Artery; procedure, shortened: as §1
Rattus norvegicus [13] = assay: Compound is measured for oral antihypertensive activity in groups of 6-12 conscious spontaneously hypertensive rats at 10 mg/kg(fall in systolic blood pressure 6-24 hr after dosing); format: functional, Artery; procedure, shortened: as §1
Rattus norvegicus [14] = assay: Compound is measured for oral antihypertensive activity in groups of 6-12 deoxy-corticosterone-sodium hypertensive (DOCA-Na) rats at 10 mg/kg(fall in systolic blood pressure 6-24 hr after dosing); format: functional, Artery; procedure, shortened: as §2
Rattus norvegicus [15] = assay: Compound is measured for oral antihypertensive activity in groups of 6-12 deoxy-corticosterone-sodium hypertensive (DOCA-Na) rats at 1 mg/kg; format: functional; procedure, shortened: as §2
Rattus norvegicus [16] = assay: Compound is measured for oral antihypertensive activity in groups of 6-12 conscious spontaneously hypertensive rats at 200 mg/kg; Range is 15-20%; format: functional; procedure, shortened: as §1
Rattus norvegicus [17] = assay: Compound is measured for oral antihypertensive activity in groups of 6-12 deoxy-corticosterone-sodium hypertensive (DOCA-Na) rats at 10 mg/kg; Range is 10-15%; format: functional; procedure, shortened: as §2
Rattus norvegicus [18] = assay: Compound is measured for oral antihypertensive activity in groups of 6-12 conscious spontaneously hypertensive rats at 250 mg/kg; Range is 10-15%; format: functional; procedure, shortened: as §1
Rattus norvegicus [19] = assay: Compound is measured for oral antihypertensive activity in groups of 6-12 conscious spontaneously hypertensive rats at 10 mg/kg; format: functional; procedure, shortened: as §1
Rattus norvegicus [20] = assay: Compound is measured for oral antihypertensive activity in groups of 6-12 conscious spontaneously hypertensive rats at 10 mg/kg; Range is 15-20%; format: functional; procedure, shortened: as §1
Rattus norvegicus [21] = assay: Compound is measured for oral antihypertensive activity in groups of 6-12 conscious spontaneously hypertensive rats at 175 mg/kg; format: functional; procedure, shortened: as §1
Rattus norvegicus [22] = assay: Compound is measured for oral antihypertensive activity in groups of 6-12 deoxy-corticosterone-sodium hypertensive (DOCA-Na) rats at 10 mg/kg; format: functional; procedure, shortened: as §2

NC(=O)CC/N=C(\S)Nc1c(Cl)cccc1Cl
Effect (Rattus norvegicus [1]): <10%

N/N=C(\S)Nc1c(Cl)cccc1Cl
Effect (Rattus norvegicus [2]): <10%

NS(=O)(=O)CC/N=C(\S)Nc1c(Cl)cccc1Cl
Effect (Rattus norvegicus [3]): 15%

CNCCN(C)/C(S)=N/c1c(Cl)cccc1Cl.O=C(O)/C=C\C(=O)O
Effect (Rattus norvegicus [4]): <10%

CCOC(=O)CC/N=C(\S)Nc1c(Cl)cccc1Cl
Effect (Rattus norvegicus [1]): <10%

Cc1ccc(/N=C(\S)NCCN)c(Cl)c1.O=C(O)/C=C\C(=O)O
Effect (Rattus norvegicus [1]): <10%

N#CCCNC(=S)Nc1c(Cl)cccc1Cl
Effect (Rattus norvegicus [5]): <10%

CN1CCN(/C(S)=N/c2c(Cl)cccc2Cl)CC1.Cl
Effect (Rattus norvegicus [6]): <10%

Clc1cccc(Cl)c1NC1=NCCN1 [CLONIDINE]
selectivity ratio (in vivo): 0.8
Effect (Rattus norvegicus [7]): >20%
Dose (Rattus norvegicus [8]): 0.06 mg/kg
Ratio [9]: 3
selectivity ratio [9]: 1.83
Dose (Monkey): 0.7 mg/kg
Effect (Rattus norvegicus [10]): >20%
Dose (Canis familiaris): 0.3 mg/kg

NCC/N=C(\S)Nc1cccc(Cl)c1Cl.O=C(O)/C=C\C(=O)O
Effect (Rattus norvegicus [11]): 10%
Effect (Rattus norvegicus [12]): >20%
Effect (Rattus norvegicus [13]): >20%
Effect (Rattus norvegicus [10]): <10%
Effect (Rattus norvegicus [14]): >20%
Effect (Rattus norvegicus [15]): <10%

NCCC/N=C(\S)Nc1c(Cl)cccc1Cl
Effect (Rattus norvegicus [16]): 15%

NCC/N=C(\N)Nc1c(Cl)cccc1Cl
Effect (Rattus norvegicus [17]): 10%
Effect (Rattus norvegicus [18]): 10%

Cl.NCC/N=C(\S)Nc1ccccc1
Effect (Rattus norvegicus [19]): <10%

Cc1cccc(C)c1/N=C(\S)NCCN.O=C(O)CCC(=O)O
Effect (Rattus norvegicus [20]): 15%
Effect (Rattus norvegicus [14]): >20%

OCC/N=C(\S)Nc1c(Cl)cccc1Cl
Effect (Rattus norvegicus [21]): <10%

CCO.NCC/N=C(\S)Nc1c(F)cccc1F.O=C(O)CCC(=O)O
Effect (Rattus norvegicus [22]): <10%
Effect (Rattus norvegicus [19]): <10%
